Data: ChEMBL document CHEMBL2202960, “Discovery of the investigational drug TAK-441, a pyrrolo[3,2-c]pyridine derivative, as a highly potent and orally active hedgehog signaling inhibitor: modification of the core skeleton for improved solubility” (Bioorg Med Chem, 2012)
≈ marks a conversion by molar mass, not a printed value. One block for each compound: values may come before it.

Assays:
Sonic hedgehog protein = Sonic hedgehog protein (Mus musculus, UniProt Q62226); experiment: Inhibition of recombinant mouse Shh-N expressed in mouse NIH3T3/Gli-luc cells assessed as inhibition of Gli1 expression after 48 hrs by luciferase reporter gene assay; type: cell-based
How it was run: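 NIH3T3/Gli-luc cells were kept in DMEM with 10% FBS and 500 µg/mL G418, then seeded overnight on collagen-coated plates at 7.5×10³ cells/well (37 °C, 5% CO2). Final well conditions were 5.8% FBS, 1 µg/mL Shh-N and 0.03–1000 nM compound (n = 4 wells), incubated 48 h. Controls used 0.1% DMSO ± Shh-N. Read-out was Bright-Glo luciferase, and IC50 is the mean of four measurements.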

[1] = Solubility of the compound in lapanese pharmacopoeia second fluid at pH 6.8; type: physicochemical; details: Japanese Pharmacopoeia second fluid
How it was run: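 Solubility was measured in Japanese Pharmacopoeia second fluid, pH 6.8. After incubation, precipitate was removed by filter-plate filtration and dissolved compound in the filtrate was quantified by HPLC.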

[2] = Oral bioavailability in rat at 10 mg/kg; type: ADME, organism-based; details: in vivo
How it was run: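 Rats (n = 3, listed as non-fasted) given 1 mg/kg iv and 10 mg/kg po. Plasma was deproteinized with methanol containing internal standard, centrifuged, and diluted in 0.01 mol/L ammonium formate/[MeCN/formic acid 100:0.2] (7:3). F was calculated from mean AUC_0–24h values after oral and intravenous dosing.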

[3] = Oral bioavailability in dog at 10 mg/kg; type: ADME, organism-based, Canis lupus familiaris; details: in vivo
How it was run: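 Fed dogs (n = 4) given 1 mg/kg iv and 10 mg/kg po. Plasma was deproteinized with methanol containing internal standard, centrifuged, and diluted in 0.01 mol/L ammonium formate/[MeCN/formic acid 100:0.2] (7:3). F was calculated per animal from AUC_0–24h after oral versus intravenous dosing in the same dog.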

Mus musculus [4] = experiment: Antitumor activity in Ptc1+/- p53-/- medulloblastoma allograft model of mouse assessed as tumor growth inhibition at 25 mg/kg, po qd for 14 days relative to control; type: functional
How it was run: (§1)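 Medulloblastoma tumours were serially passaged subcutaneously in nude mice (CAnN.Cg-Foxn1nu). Treatment started at 150–250 mm³ tumour volume: oral dosing as a 0.5% methylcellulose suspension for 14 days, once daily per the figure legend. Tumours were measured by caliper, with V = (a×b²)/2. T/C% = mean treated (Vend−Vstart) / control (Vend−Vstart) × 100, with n = 5 and a 1-tailed Shirley-Williams test against vehicle.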

[5] = AUC (0 to 24 hrs) in dog at 1 mg/kg, iv; type: ADME, organism-based, Canis lupus familiaris; design: time < 24 hr, dose 1 mg/kg, route intravenous; details: plasma
How it was run: (§2)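 Fed dogs were dosed at 1 mg/kg iv and 10 mg/kg po. Plasma was collected over 0–24 h, deproteinized with methanol containing an internal standard, centrifuged, and diluted with 0.01 mol/L ammonium formate/(MeCN/formic acid 100:0.2) (7:3) for compound quantitation. AUC_0–24h is reported as mean ± SD of four animals.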

[6] = AUC (0 to 24 hrs) in rat at 10 mg/kg, po; type: ADME, organism-based; design: time < 24 hr, dose 10 mg/kg, route oral; details: plasma
How it was run: (§3)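 Rats were given 1 mg/kg iv or 10 mg/kg po and were non-fasted. Plasma was sampled over 0–24 h, deproteinized with methanol plus an internal standard, centrifuged, diluted in 0.01 mol/L ammonium formate/(MeCN/formic acid 100:0.2) (7:3), and centrifuged again. AUC_0–24h is reported as mean ± SD of three animals.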

[7] = Cmax in nu/nu BALB/c mouse at 100 mg/kg, po; type: ADME, organism-based; design: dose 100 mg/kg, route oral; details: in vivo
[8] = AUC (0 to 24 hrs) in dog at 10 mg/kg, po; type: ADME, organism-based, Canis lupus familiaris; design: time < 24 hr, dose 10 mg/kg, route oral; details: plasma; how it was run: as §2
[9] = Clearance in rat at 1 mg/kg, iv and 10 mg/kg, po; type: ADME, organism-based; details: in vivo
How it was run: (§4)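 Single doses were given to rats and dogs: 1 mg/kg iv and 10 mg/kg po. Plasma was deproteinized with methanol containing internal standard, then diluted with 0.01 mol/L ammonium formate/(MeCN/formic acid) 7:3. Rat values are the mean ± SD of three non-fasted animals. Dog values come from four fed animals, with F calculated per animal from AUC0–24h.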

[10] = Volume of distribution at steady state in dog at 1 mg/kg, iv and 10 mg/kg, po; type: ADME, organism-based, Canis lupus familiaris; details: in vivo, read-out: Vdss; how it was run: as §4
Mus musculus [11] = experiment: Antitumor activity in Ptc1+/- p53-/- medulloblastoma allograft model of mouse assessed as tumor growth inhibition at 1 mg/kg, po qd for 14 days relative to control; type: functional; how it was run: as §1
[12] = AUC (0 to 24 hrs) in nu/nu BALB/c mouse at 100 mg/kg, po; type: ADME, organism-based; design: time < 24 hr, dose 100 mg/kg, route oral; details: plasma
[13] = AUC (0 to 24 hrs) in rat at 1 mg/kg, iv; type: ADME, organism-based; design: time < 24 hr, dose 1 mg/kg, route intravenous; details: plasma; how it was run: as §3
[14] = Volume of distribution at steady state in rat at 1 mg/kg, iv and 10 mg/kg, po; type: ADME, organism-based; details: in vivo, read-out: Vdss; how it was run: as §4
[15] = Clearance in dog at 1 mg/kg, iv and 10 mg/kg, po; type: ADME, organism-based, Canis lupus familiaris; details: in vivo; how it was run: as §4
Mus musculus [16] = experiment: Gli1 mRNA expression level in human PAN-04 cells xenografted mouse tumor at 25 mg/kg, po after 24 hrs of first dose relative to control; details: PAN-04, po

Chain of Sonic hedgehog protein (Q62226 25-198 limits assumed): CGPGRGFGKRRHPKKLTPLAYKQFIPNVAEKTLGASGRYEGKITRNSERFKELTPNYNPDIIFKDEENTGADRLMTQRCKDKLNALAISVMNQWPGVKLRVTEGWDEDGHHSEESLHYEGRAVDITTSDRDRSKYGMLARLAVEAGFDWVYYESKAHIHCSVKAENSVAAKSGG

IC50 (Sonic hedgehog protein): 96 nM | solubility [1]: 80 µg/mL (≈ 150 µM)
SMILES: COc1c(C(=O)NC2CCN(C(=O)CO)CC2)n(C)c2c3c(n(CC(=O)c4ccccc4)c(=O)c12)CCCC3

SMILES: CCc1cc2c(c(OCC(F)(F)F)c(C(=O)NC3CCN(C(=O)CO)CC3)n2C)c(=O)n1CC(=O)c1ccccc1 [TAK-441]
bioavailability [2]: 31.7% | bioavailability [3]: 90.3% | T/C (Mus musculus [4]): 3% | IC50 (Sonic hedgehog protein): 4.4 nM | AUC(0-t) at 24 h [5]: 5100 ng·h/mL | AUC(0-t) at 24 h [6]: 8030 ng·h/mL | Cmax [7]: 21500 ng/mL | AUC(0-t) at 24 h [8]: 45400 ng·h/mL | clearance [9]: 6.63 mL/min/kg | Vd [10]: 2.18 L/kg | T/C (Mus musculus [11]): 46% | AUC(0-t) at 24 h [12]: 206000 ng·h/mL | solubility [1]: 81 µg/mL (≈ 140 µM) | AUC(0-t) at 24 h [13]: 2530 ng·h/mL | Vd [14]: 0.682 L/kg | clearance [15]: 2.69 mL/min/kg

IC50 (Sonic hedgehog protein): 4.4 nM | solubility [1]: 84 µg/mL (≈ 150 µM)
SMILES: CCc1cc2c(c(OCC(F)F)c(C(=O)NC3CCN(C(=O)CO)CC3)n2C)c(=O)n1CC(=O)c1ccccc1

IC50 (Sonic hedgehog protein): 95 nM
SMILES: CCc1c(C(=O)NC2CCN(C(=O)CO)CC2)n(C)c2cc(CC)n(CC(=O)c3ccccc3)c(=O)c12

IC50 (Sonic hedgehog protein): 4.9 nM | solubility [1]: 69 µg/mL (≈ 128 µM)
SMILES: CCc1cc2c(c(OCCF)c(C(=O)NC3CCN(C(=O)CO)CC3)n2C)c(=O)n1CC(=O)c1ccccc1

IC50 (Sonic hedgehog protein): 5.7 nM | solubility [1]: 63 µg/mL (≈ 124 µM)
SMILES: CCc1cc2c(c(OC)c(C(=O)NC3CCN(C(=O)CO)CC3)n2C)c(=O)n1CC(=O)c1ccccc1

IC50 (Sonic hedgehog protein): 14 nM | solubility [1]: 77 µg/mL (≈ 156 µM)
SMILES: COc1c(C(=O)NC2CCN(C(=O)CO)CC2)n(C)c2cc(C)n(CC(=O)c3ccccc3)c(=O)c12

Cmax [7]: 3630 ng/mL | AUC(0-t) at 24 h [12]: 32300 ng·h/mL | solubility [1]: 8.4 µg/mL (≈ 15.8 µM)
SMILES: COc1c(C(=O)NC2CCN(C(=O)CO)CC2)n(C)c2c1c(=O)n(CC(=O)c1ccccc1)c1ccccc21
level, % of control at 25 mg/kg (Mus musculus [16]): 5%

IC50 (Sonic hedgehog protein): 6.9 nM | solubility [1]: 58 µg/mL (≈ 111 µM)
SMILES: CCOc1c(C(=O)NC2CCN(C(=O)CO)CC2)n(C)c2cc(CC)n(CC(=O)c3ccccc3)c(=O)c12
